Data reported in ChEMBL document CHEMBL3616437, “Thiazole compounds with activity against Cryptococcus gattii and Cryptococcus neoformans in vitro” (Eur J Med Chem, 2015).
Converted amounts (≈) assume the structure as drawn.

Key:
[1] = test system: Cryptococcus gattii species complex; test: Antifungal activity against Cryptococcus gattii 23/10993 after 48 to 72 hrs by broth microdilution method; assay type: functional, Cryptococcus bacillisporus
Procedure, shortened: (§1)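 CLSI M27-A3 broth microdilution in RPMI with L-glutamine, buffered to pH 7.0 with 0.165 M MOPS. Colonies grown twice on SDA, 48 h at 35°C. Inoculum set to 70% transmittance at 530 nm, then diluted to 1-5 x10^3 cells/mL. Test agents dissolved in DMSO, serially diluted, tested at 0.1 to 62.5 µM. Plates held at 35°C for 48-72 h. MIC is the lowest concentration giving an optically clear well, read visually against drug-free growth controls.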

Cryptococcus neoformans [2] = test: Antifungal activity against Cryptococcus neoformans VM-MCMMPI after 48 to 72 hrs by broth microdilution method; assay type: functional
Procedure, shortened: (§2)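 CLSI M27-A3 broth microdilution. Isolates subcultured twice on SDA, 48 h at 35°C. Saline suspension adjusted to 70% transmittance at 530 nm, then diluted to 1-5 x10^3 cells/mL in RPMI with L-glutamine, 0.165 M MOPS, pH 7.0. Compounds in DMSO, tested at […]. 35°C for 48-72 h. MIC read visually as the lowest concentration giving an optically clear well.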

[3] = test system: Cryptococcus gattii species complex; test: Antifungal activity against Cryptococcus gattii L27/01 after 48 to 72 hrs by broth microdilution method; assay type: functional, Cryptococcus bacillisporus; procedure, shortened: as §1
[4] = test system: Cryptococcus gattii species complex; test: Antifungal activity against Cryptococcus gattii LMM818 after 48 to 72 hrs by broth microdilution method; assay type: functional, Cryptococcus bacillisporus; procedure, shortened: as §1
[5] = test system: Cryptococcus gattii species complex; test: Antifungal activity against Cryptococcus gattii L28/02 after 48 to 72 hrs by broth microdilution method; assay type: functional, Cryptococcus bacillisporus; procedure, shortened: as §1
[6] = test system: Cryptococcus gattii species complex; test: Antifungal activity against Cryptococcus gattii 547/OTTI-97-PI-10 after 48 to 72 hrs by broth microdilution method; assay type: functional, Cryptococcus bacillisporus; procedure, shortened: as §1
[7] = test system: Cryptococcus gattii species complex; test: Antifungal activity against Cryptococcus gattii 135L/03 after 48 to 72 hrs by broth microdilution method; assay type: functional, Cryptococcus bacillisporus; procedure, shortened: as §1
Cryptococcus neoformans [8] = test: Antifungal activity against Cryptococcus neoformans 28JF after 48 to 72 hrs by broth microdilution method; assay type: functional; procedure, shortened: as §2
Cryptococcus neoformans [9] = test: Antifungal activity against Cryptococcus neoformans ATCC 24067 after 48 to 72 hrs by broth microdilution method; assay type: functional; procedure, shortened: as §2
[10] = Cytotoxicity against C57BL/6 mouse peritoneal macrophages assessed as cell viability measured after 48 hrs by MTT assay; assay type: cell-based; settings: C57BL/6, Peritoneal macrophage cell
Procedure, shortened: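 Thioglycollate-elicited peritoneal macrophages from male C57BL/6 mice, 6–8 weeks old, in RPMI with 10% FBS. Seeded 1 x 10^5 cells/well, pre-incubated 24 h at 37°C. Exposed 48 h at 37°C, 5% CO2, to eight nonserial dilutions from 100 to 0.0128 µM, with 0.5% DMSO control. MTT read-out, % inhibition versus DMSO control. IC50 reported as median with 95% CI. Triplicate, two independent experiments.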

[11] = test system: Cryptococcus gattii species complex; test: Antifungal activity against Cryptococcus gattii ICB181 after 48 to 72 hrs by broth microdilution method; assay type: functional, Cryptococcus bacillisporus; procedure, shortened: as §1
Cryptococcus neoformans [12] = test: Antifungal activity against Cryptococcus neoformans 5396 after 48 to 72 hrs by broth microdilution method; assay type: functional; procedure, shortened: as §2
[13] = Selectivity index, ratio of IC50 for C57BL/6 mouse peritoneal macrophages to MIC for Cryptococcus neoformans ATCC 24067
Procedure, shortened: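 SI = IC50/MIC. Thioglycollate-elicited peritoneal macrophages from C57BL/6 mice are seeded at 1 x 10^5/well. They are exposed for 48 h at 37°C to eight concentrations from 100 to 0.0128 µM. Viability read by MTT versus 0.5% DMSO control, triplicate in two experiments.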

[14] = test system: Cryptococcus gattii species complex; test: Antifungal activity against Cryptococcus gattii L24/01 after 48 to 72 hrs by broth microdilution method; assay type: functional, Cryptococcus bacillisporus; procedure, shortened: as §1
[15] = test system: Cryptococcus bacillisporus; test: Antifungal activity against Cryptococcus gattii ATCC 32608 after 48 to 72 hrs by broth microdilution method; assay type: functional; procedure, shortened: as §1
Cryptococcus neoformans [16] = test: Antifungal activity against Cryptococcus neoformans F10 after 48 to 72 hrs by broth microdilution method; assay type: functional; procedure, shortened: as §2
[17] = test system: Cryptococcus gattii species complex; test: Antifungal activity against Cryptococcus gattii 196L/03 after 48 to 72 hrs by broth microdilution method; assay type: functional, Cryptococcus bacillisporus; procedure, shortened: as §1
Cryptococcus neoformans [18] = test: Antifungal activity against Cryptococcus neoformans ATCC 28957 after 48 to 72 hrs by broth microdilution method; assay type: functional; procedure, shortened: as §2
Cryptococcus neoformans [19] = test: Antifungal activity against Cryptococcus neoformans LMM820 after 48 to 72 hrs by broth microdilution method; assay type: functional; procedure, shortened: as §2
[20] = test system: Cryptococcus gattii species complex; test: Antifungal activity against Cryptococcus gattii 1913ER after 48 to 72 hrs by broth microdilution method; assay type: functional, Cryptococcus bacillisporus; procedure, shortened: as §1
Cryptococcus neoformans [21] = test: Antifungal activity against Cryptococcus neoformans WP after 48 to 72 hrs by broth microdilution method; assay type: functional; procedure, shortened: as §2
Cryptococcus neoformans [22] = test: Antifungal activity against Cryptococcus neoformans 27JF after 48 to 72 hrs by broth microdilution method; assay type: functional; procedure, shortened: as §2
Cryptococcus neoformans [23] = test: Antifungal activity against Cryptococcus neoformans ATCC 62066 after 48 to 72 hrs by broth microdilution method; assay type: functional
Cryptococcus neoformans [24] = test: Antifungal activity against Cryptococcus neoformans CN31 after 48 to 72 hrs by broth microdilution method; assay type: functional; procedure, shortened: as §2
[25] = Selectivity index, ratio of IC50 for African green monkey Vero cells to MIC for Cryptococcus neoformans ATCC 24067; assay type: toxicity, cell-based
Cryptococcus neoformans [26] = test: Antifungal activity against Cryptococcus neoformans 96806 after 48 to 72 hrs by broth microdilution method; assay type: functional; procedure, shortened: as §2
Vero = test: Cytotoxicity against African green monkey Vero cells assessed as cell viability measured after 48 hrs by MTT assay; assay type: cell-based; settings: Chlorocebus sabaeus
Procedure, shortened: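 VERO cells in D-MEM with 5% FBS, used up to 20 passages. Seeded 1 x 10^4 cells/well, pre-incubated 24 h at 37°C. Exposed 48 h at 37°C, 5% CO2, to eight nonserial dilutions from 100 to 0.0128 µM, with 0.5% DMSO control. MTT reduction read-out, corrected for background and blank. IC50 reported as median with 95% CI. Triplicate, two independent experiments.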

- MIC [1]: 0.08 µM (≈ 0.0739 µg/mL)
- MIC (Cryptococcus neoformans [2]): 0.07 µM (≈ 0.0647 µg/mL)
- MIC [3]: 0.08 µM (≈ 0.0739 µg/mL)
- MIC [4]: 0.14 µM (≈ 0.129 µg/mL)
- MIC [5]: 0.08 µM (≈ 0.0739 µg/mL)
- MIC [6]: 0.04 µM (≈ 0.037 µg/mL)
- MIC [7]: 0.14 µM (≈ 0.129 µg/mL)
- MIC (Cryptococcus neoformans [8]): 0.11 µM (≈ 0.102 µg/mL)
- MIC (Cryptococcus neoformans [9]): 0.09 µM (≈ 0.0832 µg/mL)
- MIC [11]: 0.12 µM (≈ 0.111 µg/mL)
- MIC (Cryptococcus neoformans [12]): 0.06 µM (≈ 0.0554 µg/mL)
- MIC [14]: 0.04 µM (≈ 0.037 µg/mL)
- MIC [15]: 0.14 µM (≈ 0.129 µg/mL)
- MIC (Cryptococcus neoformans [16]): 0.06 µM (≈ 0.0554 µg/mL)
- MIC [17]: 0.04 µM (≈ 0.037 µg/mL)
- MIC (Cryptococcus neoformans [18]): 0.04 µM (≈ 0.037 µg/mL)
- MIC (Cryptococcus neoformans [19]): 0.06 µM (≈ 0.0554 µg/mL)
- MIC [20]: 0.08 µM (≈ 0.0739 µg/mL)
- MIC (Cryptococcus neoformans [21]): 0.09 µM (≈ 0.0832 µg/mL)
- MIC (Cryptococcus neoformans [22]): 0.07 µM (≈ 0.0647 µg/mL)
- MIC (Cryptococcus neoformans [23]): 0.03 µM (≈ 0.0277 µg/mL)
- MIC (Cryptococcus neoformans [24]): 0.08 µM (≈ 0.0739 µg/mL)
- MIC (Cryptococcus neoformans [26]): 0.09 µM (≈ 0.0832 µg/mL)
Compound: C[C@@H]1[C@H](O)[C@@H](C)/C=C/C=C/C=C/C=C/C=C/C=C/C=C/[C@H](O[C@@H]2O[C@H](C)[C@@H](O)[C@H](N)[C@@H]2O)C[C@@H]2O[C@](O)(C[C@@H](O)C[C@@H](O)[C@H](O)CC[C@@H](O)C[C@@H](O)CC(=O)O[C@H]1C)C[C@H](O)[C@H]2C(=O)O [AMPHOTERICIN B]
- MFC [1]: 0.1 µM (≈ 0.0924 µg/mL)
- MFC (Cryptococcus neoformans [2]): 0.22 µM (≈ 0.203 µg/mL)
- MFC [3]: 0.1 µM (≈ 0.0924 µg/mL)
- MFC [4]: 0.2 µM (≈ 0.185 µg/mL)
- MFC [5]: 0.1 µM (≈ 0.0924 µg/mL)
- MFC [6]: 0.1 µM (≈ 0.0924 µg/mL)
- MFC [7]: 0.5 µM (≈ 0.462 µg/mL)
- MFC (Cryptococcus neoformans [8]): 0.22 µM (≈ 0.203 µg/mL)
- IC50 [10]: 53.4 µM
- MFC [11]: 0.9 µM (≈ 0.832 µg/mL)
- MFC (Cryptococcus neoformans [12]): 0.11 µM (≈ 0.102 µg/mL)
- Ratio [13]: 109.81
- MFC [14]: 0.1 µM (≈ 0.0924 µg/mL)
- MFC [15]: 0.9 µM (≈ 0.832 µg/mL)
- MFC (Cryptococcus neoformans [16]): 0.11 µM (≈ 0.102 µg/mL)
- MFC [17]: 0.2 µM (≈ 0.185 µg/mL)
- MFC (Cryptococcus neoformans [18]): 0.22 µM (≈ 0.203 µg/mL)
- MFC (Cryptococcus neoformans [19]): 0.22 µM (≈ 0.203 µg/mL)
- MFC [20]: 0.1 µM (≈ 0.0924 µg/mL)
- MFC (Cryptococcus neoformans [21]): 0.22 µM (≈ 0.203 µg/mL)
- MFC (Cryptococcus neoformans [22]): 0.45 µM (≈ 0.416 µg/mL)
- MFC (Cryptococcus neoformans [23]): 0.22 µM (≈ 0.203 µg/mL)
- MFC (Cryptococcus neoformans [24]): 0.45 µM (≈ 0.416 µg/mL)
- selectivity ratio [25]: 206
- MFC (Cryptococcus neoformans [26]): 0.45 µM (≈ 0.416 µg/mL)
- IC50 (Vero): > 100 µM
